Measurements published in ChEMBL document CHEMBL2202986, “Guaianolide sesquiterpene lactones, a source to discover agents that selectively inhibit acute myelogenous leukemia stem and progenitor cells” (J Med Chem, 2012).

Experiments:
[1] = Antitumor activity against mixed-lineage human leukemia cells xenografted in NOD/SCID mouse assessed as reduction of CD45+CD33+ cells in bone marrow at 100 mg/kg, po qd administered every other day total of seven doses starting from 8 weeks post grafting measured on day 35 (reference value: 9.8 %); assay type: functional, Leukemia cell; parameters: scale not given: the % may be the effect or the level left
Mus musculus [2] = experiment: Toxicity in BALB/c mouse assessed as pathological changes in liver at 500 mg/kg, po administered every day for 7 days by hematoxylin-eosin staining method; conditions: in vivo, 168 h
[3] = Toxicity in po dosed BALB/c mouse administered as single dose; assay type: organism-based; conditions: in vivo
Procedure, shortened: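 Oral gavage of aqueous solution at a single dose of 1000 mg/kg. Untreated and water-vehicle mice served as controls; 16 mice in total (8 male/8 female). Mice were sacrificed 1 week after dosing. Heart, liver, spleen, lung and kidney were formalin-fixed, paraffin-embedded, sectioned at 3 μm, H&E-stained, and examined for gross morphology.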

[4] = Drug degradation in HEPES buffer at pH <5 assessed as release of MCL; assay type: physicochemical
Procedure, shortened: (§1)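 A 20 μL aliquot of prodrug solution was added to 980 μL HEPES buffer (pH 7.4, or below 5.0) and incubated at 37 °C. Samples were withdrawn over time, and prodrug and released parent were quantified by HPLC (mean, SD, n = 4).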

[5] = Cmax in mouse at 100 mg/kg, iv; assay type: ADME, organism-based; parameters: dose 100 mg/kg, route intravenous; conditions: in vivo
Procedure, shortened: (§2)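 Male Kunming mice (20 2 g), fasted 12 h before dosing with water available, given DMAMCL as an aqueous solution iv (n = 5). Blood was drawn from the orbital veins at set times. DMAMCL and MCL in plasma were measured, and parameters were derived by a noncompartmental model.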

[6] = AUC (0 to t) in mouse at 100 mg/kg, iv; assay type: ADME, organism-based; parameters: dose 100 mg/kg, route intravenous; conditions: plasma; procedure, shortened: as §2
Mus musculus [7] = experiment: Toxicity in BALB/c mouse assessed as pathological changes in heart at 500 mg/kg, po administered every day for 7 days by hematoxylin-eosin staining method; conditions: in vivo, 168 h
[8] = Cytotoxicity against human leukemia cells assessed as cell viability at 10 uM after 18 hrs by annexin-V labeling-based flow cytometry
[9] = Half life in mouse at 100 mg/kg, iv; assay type: ADME, organism-based; parameters: dose 100 mg/kg, route intravenous; conditions: in vivo; procedure, shortened: as §2
[10] = AUC (0 to t) in mouse at 150 mg/kg, po; assay type: ADME, organism-based; parameters: dose 150 mg/kg, route oral; conditions: plasma
Procedure, shortened: (§3)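 Male Kunming mice (20 2 g), fasted 12 h before dosing with water available, given DMAMCL as an aqueous solution po (n = 5). Blood was drawn from the orbital veins at set times. Plasma DMAMCL and MCL were followed, and parameters came from noncompartmental analysis.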

Mus musculus [11] = experiment: Toxicity in BALB/c mouse assessed as pathological changes in kidney at 1000 mg/kg, po administered as single dose by hematoxylin-eosin staining method; assay type: organism-based; parameters: dose 1000 mg/kg, route oral; conditions: in vivo
Procedure, shortened: (§4)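 BALB/c mice (16 in total, 8 male/8 female) were given aqueous DMAMCL by gavage as a single 1000 mg/kg dose or 500 mg/kg daily for seven doses. Water-only and untreated mice served as controls. One week later, tissues were fixed in 10% neutral-buffered formalin, embedded in paraffin, cut into 3 μm sections, stained with H&E and examined microscopically.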

Mus musculus [12] = experiment: Toxicity in BALB/c mouse assessed as pathological changes in kidney at 500 mg/kg, po administered every day for 7 days by hematoxylin-eosin staining method; conditions: in vivo, 168 h
[13] = Total clearance in mouse at 150 mg/kg, po; assay type: ADME, organism-based; parameters: dose 150 mg/kg, route oral; conditions: in vivo; procedure, shortened: as §3
Mus musculus [14] = experiment: Toxicity in BALB/c mouse assessed as pathological changes in heart at 1000 mg/kg, po administered as single dose by hematoxylin-eosin staining method; assay type: organism-based; parameters: dose 1000 mg/kg, route oral; conditions: in vivo; procedure, shortened: as §4
[15] = AUC (0 to infinity) in mouse at 100 mg/kg, iv; assay type: ADME, organism-based; parameters: time infinity, dose 100 mg/kg, route intravenous; conditions: plasma; procedure, shortened: as §2
[16] = Antitumor activity against human leukemia stem/progenitor cells xenografted in NOD/SCID mouse assessed as reduction of CD45+CD33+ cells in bone marrow at 100 mg/kg, po qd administered every other day total of seven doses starting from 8 weeks post grafting measured on day 85; assay type: functional; parameters: scale not given: the % may be the effect or the level left
Procedure, shortened: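 NOD/SCID mice, sublethally irradiated (280cGay), received primary AML M5 patient cells via tail vein in PBS 6−10 h later. From 8 weeks after engraftment, aqueous drug was given orally every other day for seven doses. Surviving mice were sacrificed on day 85 post-inoculation, and human CD45⁺CD33⁺ cells in bone marrow were measured by flow cytometry.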

[17] = Cytotoxicity against human leukemia stem/progenitor cells assessed as viable CD34+ cells at 10 uM after 18 hrs by annexin-V labeling-based flow cytometry; assay type: functional, CD34+ cell
[18] = Drug degradation in HEPES buffer at pH 7.4 assessed as release of MCL; assay type: physicochemical; procedure, shortened: as §1
[19] = Antitumor activity against human leukemia stem/progenitor cells xenografted in NOD/SCID mouse assessed as survival rate at 100 mg/kg, po qd administered every other day total of seven doses starting from 8 weeks post grafting measured on day 85; assay type: functional
Procedure, shortened: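 NOD/SCID mice were sublethally irradiated (280cGay), then 6−10 h later given primary AML M5 patient cells via tail vein in PBS. From 8 weeks postinoculation, aqueous solution was given orally at 100 mg/kg every other day for seven doses. Survival was followed, Kaplan−Meier, n = 6 per treated group and n = 7 untreated controls. Survivors at day 85 had bone marrow analysed for human CD45⁺CD33⁺ cells.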

[20] = Mean retention time (0 to infinity) in mouse at 100 mg/kg, iv; assay type: ADME, organism-based; parameters: dose 100 mg/kg, route intravenous; conditions: in vivo; procedure, shortened: as §2
Mus musculus [21] = experiment: Toxicity in BALB/c mouse assessed as pathological changes in lung at 500 mg/kg, po administered every day for 7 days by hematoxylin-eosin staining method; conditions: in vivo, 168 h
Plasma = experiment: Drug metabolism in mouse plasma assessed as release of MCL; assay type: ADME, cell-free
Procedure, shortened: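 A 20 μL aliquot of prodrug solution was added to 980 μL blank mouse plasma and incubated at 37 °C. Prodrug and released parent drug concentrations were measured over time by HPLC (mean, SD, n = 4).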

[22] = Cmax in mouse at 150 mg/kg, po; assay type: ADME, organism-based; parameters: dose 150 mg/kg, route oral; conditions: in vivo; procedure, shortened: as §3
[23] = Mean retention time (0 to infinity) in mouse at 150 mg/kg, po; assay type: ADME, organism-based; parameters: dose 150 mg/kg, route oral; conditions: in vivo; procedure, shortened: as §3
[24] = Mean retention time (0 to t) in mouse at 100 mg/kg, iv; assay type: ADME, organism-based; parameters: dose 100 mg/kg, route intravenous; conditions: in vivo; procedure, shortened: as §2
[25] = Half life in mouse at 150 mg/kg, po; assay type: ADME, organism-based; parameters: dose 150 mg/kg, route oral; conditions: in vivo; procedure, shortened: as §3
[26] = Antitumor activity against mixed-lineage human leukemia cells xenografted in NOD/SCID mouse assessed as inhibition of cancer cell engrafting at 100 mg/kg, po qd administered every other day total of seven doses starting from 8 weeks post grafting measured on day 35; assay type: functional
[27] = Toxicity in po dosed BALB/c mouse administered every day for 7 days; conditions: in vivo
[28] = Total clearance in mouse at 100 mg/kg, iv; assay type: ADME, organism-based; parameters: dose 100 mg/kg, route intravenous; conditions: in vivo; procedure, shortened: as §2
[29] = Tmax in mouse at 150 mg/kg, po; assay type: ADME, organism-based; parameters: dose 150 mg/kg, route oral; conditions: in vivo; procedure, shortened: as §3
[30] = Cytotoxicity against human HL60/A cells after 18 hrs by annexin-V labeling-based flow cytometry; assay type: functional, cell-based
[31] = Oral bioavailability in mouse at 150 mg/kg; assay type: ADME, organism-based; conditions: in vivo

In the case of `CC1=C2CC[C@@](C)(O)[C@@H]2[C@H]2OC(=O)[C@@H](CN(C)C)[C@@H]2CC1.Cl` [DIMETHYLAMINOMICHELIOLIDE HYDROCHLORIDE], the Activity [1] is reported as 0.14%, the Activity (Mus musculus [2]) is reported as “Non-toxic” and the MTD [3] is reported as 1000 mg/kg. For the same molecule, the Drug degradation [4] was “Not Active”, the Cmax [5] was 92.9 µg/mL and the AUC(0-t) [6] was 43900 ng·h/mL. For the same molecule, the Activity (Mus musculus [7]) was “Non-toxic”, the viability at 10 µM [8] was 64.9% and the half-life [9] was 18.9 h. The AUC(0-t) [10] was 49600 ng·h/mL, the Activity (Mus musculus [11]) was “Non-toxic” and the Activity (Mus musculus [12]) was “Non-toxic”. The CL/F [13] was 51.3 mL/min/kg, the Activity (Mus musculus [14]) was “Non-toxic” and the AUC(0-inf) [15] was 44800 ng·h/mL. The Activity [16] was 0.005%, the Activity [17] was 60.4% and the Drug degradation [18] was “Active”. For the same molecule, the survival at 100 mg/kg [19] was 33%, the MRT inf [20] was 3.52 h and the Activity (Mus musculus [21]) was “Non-toxic”. The Drug metabolism (Plasma) was “Active”, the Cmax [22] was 19 µg/mL and the MRT inf [23] was 9.85 h. The MRT last [24] was 1.51 h, the half-life [25] was 9.82 h and the inhibition in vivo at 100 mg/kg [26] was 98.6%. It also gave an MTD at 168 h [27] of 500 mg/kg, a clearance [28] of 37.7 mL/min/kg and a Tmax [29] of 0.19 h. For the same molecule, the IC50 [30] was 21.5 µM and the bioavailability [31] was 75%.
